From ChEMBL document CHEMBL3580574, “Design, Synthesis, and Biological Evaluation of Hexacyclic Tetracyclines as Potent, Broad Spectrum Antibacterial Agents” (J Med Chem, 2015) come the findings set out here.

What all share (type): functional
For one assay, the system named is Klebsiella pneumoniae. The assay can be described thus: Antibacterial activity against Klebsiella pneumoniae 457 harboring CTX-M-15 gene assessed as bacterial growth inhibition by susceptibility testing assay. The note with it: Klebsiella pneumoniae, 457; read-out: MIC. The method in brief: (§1)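 Broth microdilution MIC per CLSI in 96-well plates; compound stocks prepared and serially diluted in sterile deionized water; cation-adjusted Mueller Hinton broth prepared fresh and held at 4 °C before testing, supplemented with lysed horse blood as appropriate; runs accepted when comparator antibiotics fell within QC ranges for appropriate ATCC quality control strains.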

Assay [1] relates to Staphylococcus aureus. The assay can be described thus: Antibacterial activity against tet(K) tetracycline-resistant Staphylococcus aureus 158 assessed as bacterial growth inhibition by susceptibility testing assay. As to conditions: Staphylococcus aureus, 158; read-out: MIC.
Assay [2] deals with Staphylococcus aureus. The assay can be described thus: Antibacterial activity against Staphylococcus aureus 101 ATCC 29213 assessed as bacterial growth inhibition by susceptibility testing assay. The note with it: Staphylococcus aureus, 101 ATCC 29213; read-out: MIC. The method in brief:
(§2)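 Broth microdilution MIC per CLSI in cation-adjusted Mueller Hinton broth, made fresh and held at 4 °C before testing. Medium supplemented with lysed horse blood where appropriate. Compound stocks prepared and serially diluted in sterile deionized water. Runs were accepted against QC ranges for comparator antibiotics and ATCC QC strains.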

In assay [3] the test system is Stenotrophomonas maltophilia. The assay can be described thus: Antibacterial activity against Stenotrophomonas maltophilia 256 assessed as bacterial growth inhibition by susceptibility testing assay. The note with it: Stenotrophomonas maltophilia, 256; read-out: MIC. In outline:
(§3)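 Medium supplemented with lysed horse blood where appropriate. Compound stocks prepared and serially diluted in sterile deionized water. Runs were accepted against QC ranges for comparator antibiotics and ATCC QC strains.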

Assay [4] deals with Escherichia coli. The assay can be described thus: Antibacterial activity against Escherichia coli 107 ATCC 25922 assessed as bacterial growth inhibition by susceptibility testing assay. As to conditions: Escherichia coli, 107 ATCC 25922; read-out: MIC. In outline:
as §2

The test system of another assay is Proteus mirabilis. The assay can be described thus: Antibacterial activity against Proteus mirabilis 385 assessed as bacterial growth inhibition by susceptibility testing assay. The note with it: Proteus mirabilis, 385; read-out: MIC. In outline: as §2
For a further assay, the system named is Streptococcus pneumoniae. The assay can be described thus: Antibacterial activity against tet(M) tetracycline-resistant Streptococcus pneumoniae 160 assessed as bacterial growth inhibition by susceptibility testing assay. The note with it: Streptococcus pneumoniae, 160; read-out: MIC.
The subject of assay [5] is Staphylococcus aureus. The assay can be described thus: Antibacterial activity against methicillin-resistant, tet(M) tetracycline-resistant Staphylococcus aureus 161 assessed as bacterial growth inhibition by susceptibility testing assay. As to conditions: Staphylococcus aureus, 161; read-out: MIC. The method in brief:
as §1

For the next assay, the system named is Enterobacter cloacae. The assay can be described thus: Antibacterial activity against tet(A) tetracycline-resistant Enterobacter cloacae 603 assessed as bacterial growth inhibition by susceptibility testing assay. As to conditions: Enterobacter cloacae, 603; read-out: MIC. The method in brief:
as §1

Another assay relates to Enterococcus faecalis. The assay can be described thus: Antibacterial activity against tet(M) tetracycline-resistant Enterococcus faecalis 327 assessed as bacterial growth inhibition by susceptibility testing assay. As to conditions: Enterococcus faecalis, 327; read-out: MIC. In outline:
as §1

Assay [6] concerns Escherichia coli. The assay can be described thus: Antibacterial activity against tet(A) tetracycline-resistant Escherichia coli 155 assessed as bacterial growth inhibition by susceptibility testing assay. As to conditions: Escherichia coli, 155; read-out: MIC. In outline: as §1
A further assay deals with Enterococcus faecium. The assay can be described thus: Antibacterial activity against tet(M) tetracycline-resistant Enterococcus faecium 404 assessed as bacterial growth inhibition by susceptibility testing assay. The note with it: Enterococcus faecium, 404; read-out: MIC.
For the next assay, the system named is Pseudomonas aeruginosa. The assay can be described thus: Antibacterial activity against Pseudomonas aeruginosa 555 BAA-47 assessed as bacterial growth inhibition by susceptibility testing assay. The note with it: Pseudomonas aeruginosa, 555 BAA-47; read-out: MIC. The method in brief: as §2
A further assay has as its system Burkholderia cenocepacia. The assay can be described thus: Antibacterial activity against Burkholderia cenocepacia 240 assessed as bacterial growth inhibition by susceptibility testing assay. The note with it: Burkholderia cenocepacia, 240; read-out: MIC. In outline: as §3
In a further assay the test system is Acinetobacter baumannii. The assay can be described thus: Antibacterial activity against tet(B) tetracycline-resistant Acinetobacter baumannii 250 assessed as bacterial growth inhibition by susceptibility testing assay. As to conditions: Acinetobacter baumannii, 250; read-out: MIC. In outline:
as §1

In brackets after ≈: the same amount, converted by molar mass. Where only a bound is given, the exact number is not on record here.

Regarding `CC(=O)N(C)CCN1CCC2CNc3c(O)c4c(c(F)c3C21)C[C@H]1C[C@H]2[C@H](N(C)C)C(O)=C(C(N)=O)C(=O)[C@@]2(O)C(O)=C1C4=O` (mixture of isomers), the MIC (usually the lowest concentration found to suppress growth) in the assay on Klebsiella pneumoniae was greater than 32 µg/mL; in the assay on Staphylococcus aureus [1], 1 µg/mL; with Staphylococcus aureus [2], 4 µg/mL; in assay [3] it was greater than 32 µg/mL; in the assay with Escherichia coli [4] it was 8 µg/mL; with Proteus mirabilis, greater than 32 µg/mL. For the same molecule, the minimum inhibitory concentration (MIC) is 4 µg/mL in the assay on Streptococcus pneumoniae; greater than 32 µg/mL with Staphylococcus aureus [5]; greater than 32 µg/mL with Enterobacter cloacae; greater than 32 µg/mL in the assay on Enterococcus faecalis; 32 µg/mL with Escherichia coli [6]; 32 µg/mL in the assay on Enterococcus faecium. Moreover, the minimal inhibitory concentration (MIC) in the assay on Pseudomonas aeruginosa, with Burkholderia cenocepacia and with Acinetobacter baumannii was greater than 32 µg/mL in each case.
In the case of `CC1C[C@H]2CNc3c(O)c4c(c(OC(F)(F)F)c3[C@H]2N1C)C[C@H]1C[C@H]2[C@H](N(C)C)C(O)=C(C(N)=O)C(=O)[C@@]2(O)C(O)=C1C4=O` (stereo not given in full), the minimum inhibitory concentration (MIC) in the assay with Klebsiella pneumoniae is 2 µg/mL (≈ 3.21 µM); with Staphylococcus aureus [1], no more than 0.0156 µg/mL; with Staphylococcus aureus [2], 0.0312 µg/mL (≈ 0.0501 µM); in assay [3], 0.25 µg/mL (≈ 0.402 µM); in the assay with Escherichia coli [4], no more than 0.0156 µg/mL; with Proteus mirabilis, 2 µg/mL (≈ 3.21 µM). Further, the MIC with Streptococcus pneumoniae is no more than 0.0156 µg/mL; with Staphylococcus aureus [5], 0.0312 µg/mL (≈ 0.0501 µM); in the assay with Enterobacter cloacae, 2 µg/mL (≈ 3.21 µM); in the assay with Enterococcus faecalis, no more than 0.0156 µg/mL; in the assay with Escherichia coli [6] it was 0.0625 µg/mL (≈ 0.1 µM); in the assay on Enterococcus faecium it was 0.0312 µg/mL (≈ 0.0501 µM). In addition, the MIC is 8 µg/mL (≈ 12.8 µM) in the assay on Pseudomonas aeruginosa, 16 µg/mL (≈ 25.7 µM) with Burkholderia cenocepacia and 1 µg/mL (≈ 1.61 µM) in the assay on Acinetobacter baumannii.
Take `CN(C)[C@@H]1C(O)=C(C(N)=O)C(=O)[C@@]2(O)C(O)=C3C(=O)c4c(O)c5c(c(F)c4C[C@H]3C[C@@H]12)[C@H]1N(C)CC[C@@]1(C)CN5`: the minimal inhibitory concentration (MIC) was 4 µg/mL (≈ 7.19 µM) in the assay on Klebsiella pneumoniae; 0.125 µg/mL (≈ 0.225 µM) with Staphylococcus aureus [1]; 0.5 µg/mL (≈ 0.898 µM) in the assay with Staphylococcus aureus [2]; 2 µg/mL (≈ 3.59 µM) in [3]; 0.25 µg/mL (≈ 0.449 µM) in the assay with Escherichia coli [4]; 8 µg/mL (≈ 14.4 µM) in the assay on Proteus mirabilis. Besides, the MIC was 0.25 µg/mL (≈ 0.449 µM) in the assay on Streptococcus pneumoniae; 8 µg/mL (≈ 14.4 µM) with Staphylococcus aureus [5]; 4 µg/mL (≈ 7.19 µM) in the assay on Enterobacter cloacae; 8 µg/mL (≈ 14.4 µM) in the assay on Enterococcus faecalis; 2 µg/mL (≈ 3.59 µM) in the assay with Escherichia coli [6]; 4 µg/mL (≈ 7.19 µM) in the assay on Enterococcus faecium. Further, the MIC in the assay on Pseudomonas aeruginosa came out at 32 µg/mL (≈ 57.5 µM); with Burkholderia cenocepacia, 32 µg/mL (≈ 57.5 µM); in the assay on Acinetobacter baumannii, 8 µg/mL (≈ 14.4 µM).
Regarding `CN(C)[C@@H]1C(O)=C(C(N)=O)C(=O)[C@@]2(O)C(O)=C3C(=O)c4c(O)cccc4[C@@](C)(O)[C@H]3C[C@@H]12` [TETRACYCLINE], the minimal inhibitory concentration (MIC) was 8 µg/mL (≈ 18 µM) with Klebsiella pneumoniae; 0.125 µg/mL (≈ 0.281 µM) in the assay with Staphylococcus aureus [2]; 1 µg/mL (≈ 2.25 µM) with Escherichia coli [4]; greater than 32 µg/mL in the assay on Proteus mirabilis; 64 µg/mL (≈ 144 µM) in the assay on Staphylococcus aureus [5]; greater than 32 µg/mL in the assay with Enterobacter cloacae. In addition, the minimum inhibitory concentration (MIC) in the assay on Enterococcus faecalis was greater than 32 µg/mL; in the assay on Escherichia coli [6], greater than 64 µg/mL; in the assay on Pseudomonas aeruginosa it was greater than 32 µg/mL; in the assay with Acinetobacter baumannii it was greater than 32 µg/mL.
Take `CN(C)[C@@H]1C(O)=C(C(N)=O)C(=O)[C@@]2(O)C(O)=C3C(=O)c4c(O)c5c(c(F)c4C[C@H]3C[C@@H]12)C1NCCC1CN5` (mixture of isomers): the minimal inhibitory concentration (MIC) in the assay with Klebsiella pneumoniae is 2 µg/mL; with Staphylococcus aureus [1], 0.5 µg/mL; in the assay with Staphylococcus aureus [2], 2 µg/mL; in [3], greater than 32 µg/mL; in the assay with Escherichia coli [4], 0.5 µg/mL; in the assay on Proteus mirabilis, 0.5 µg/mL. Besides, the MIC in the assay on Streptococcus pneumoniae worked out at 0.5 µg/mL; in the assay on Staphylococcus aureus [5] it was 4 µg/mL; in the assay on Enterobacter cloacae, 8 µg/mL; with Enterococcus faecalis it was 2 µg/mL; with Escherichia coli [6] it was 1 µg/mL; in the assay on Enterococcus faecium it was 1 µg/mL. Further, the minimal inhibitory concentration (MIC) in the assay with Pseudomonas aeruginosa was 32 µg/mL; in the assay with Burkholderia cenocepacia, greater than 32 µg/mL; in the assay on Acinetobacter baumannii it was greater than 32 µg/mL.
Turning to `CN(C)[C@@H]1C(O)=C(C(N)=O)C(=O)[C@@]2(O)C(O)=C3C(=O)c4c(O)c5c(c(OC(F)(F)F)c4C[C@H]3C[C@@H]12)[C@@H]1[C@H](CN5)CC2CCCCN21` (stereo not given in full), the minimal inhibitory concentration (MIC) in the assay with Klebsiella pneumoniae is 4 µg/mL (≈ 6.17 µM); in the assay on Staphylococcus aureus [1], no more than 0.0156 µg/mL; in the assay on Staphylococcus aureus [2] it was 0.0625 µg/mL (≈ 0.0964 µM); in assay [3] it was 1 µg/mL (≈ 1.54 µM); with Escherichia coli [4], no more than 0.0156 µg/mL; in the assay on Proteus mirabilis, 4 µg/mL (≈ 6.17 µM). In addition, the MIC in the assay with Streptococcus pneumoniae is no more than 0.0156 µg/mL; in the assay on Staphylococcus aureus [5], 0.25 µg/mL (≈ 0.385 µM); with Enterobacter cloacae, 4 µg/mL (≈ 6.17 µM); with Enterococcus faecalis, 0.0312 µg/mL (≈ 0.0481 µM); in the assay with Escherichia coli [6], 0.125 µg/mL (≈ 0.193 µM); with Enterococcus faecium, no more than 0.0156 µg/mL. Further, the MIC in the assay with Pseudomonas aeruginosa is 16 µg/mL (≈ 24.7 µM); in the assay on Burkholderia cenocepacia, 8 µg/mL (≈ 12.3 µM); in the assay with Acinetobacter baumannii, 2 µg/mL (≈ 3.08 µM).
